# According to ChEMBL document CHEMBL3244370, “Synthesis, metabolism, and antitumor activity of deuterated analogues of 1-(2-chloroethyl)-3-cyclohexyl-1-nitrosourea” (J Med Chem, 1978):
# Tests used:
# [1] = tested on: Liver microsome; test: Retention time in Wistar rat liver microsomes at 50 ug/ml after 10 mins by HPLC analysis; assay type: ADME
# Procedure, shortened: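 Liver microsomes from phenobarbital-pretreated male Wistar rats (protein 2.1 mg/mL), with an NADPH-generating system (NADP, glucose 6-phosphate, MgCl2, G6P dehydrogenase) in 0.1 M phosphate pH 7.4. Incubated under oxygen at 37 °C for 10 min, then extracted with hexane. OH-CCNU isomers resolved by analytical HPLC using n-heptane–dichloromethane–propan-2-ol (960:63:35) at 1.9 mL/min; elution times recorded.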
# [2] = Antitumor activity against mouse TLX5 cells allografted in mouse assessed as increase in host survival time at 40 mg/kg relative to control; assay type: functional, TLX-5
# [3] = Antitumor activity against mouse TLX5 cells allografted in mouse assessed as increase in host survival time at 5 mg/kg relative to control; assay type: functional, TLX-5
# [4] = Antitumor activity against mouse TLX5 cells allografted in mouse assessed as increase in host survival time at 10 mg/kg relative to control; assay type: functional, TLX-5
# [5] = Antitumor activity against mouse TLX5 cells allografted in mouse assessed as increase in host survival time at 20 mg/kg relative to control; assay type: functional, TLX-5
# [6] = Antitumor activity against mouse TLX5 cells allografted in mouse assessed as increase in host survival time at 160 mg/kg relative to control; assay type: functional, TLX-5
# [7] = tested on: Liver microsome; test: Drug metabolism in Wistar rat liver microsomes assessed as recovered CCNU level at 2.8 mg after 10 mins by HPLC analysis; assay type: ADME; details: in vitro
# Procedure, shortened: (§1)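 Microsomes from phenobarbital-pretreated male Wistar rat liver (protein 2.1 mg/mL) in 0.1 M phosphate pH 7.4 with NADP, glucose 6-phosphate, MgCl₂ and G6PDH. Incubated under O₂ at 37 °C for 10 min; 2.8 mg (12 μmol) substrate in 20 mL total. Hexane extraction, then silica HPLC quantification of residual CCNU and OH-CCNU isomers.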
# [8] = tested on: Liver microsome; test: Drug metabolism in Wistar rat liver microsomes assessed as recovered total OH-CCNU derivatives level at 2.8 mg after 10 mins by HPLC analysis; assay type: ADME; details: in vitro; procedure, shortened: as §1
# [9] = Antitumor activity against mouse TLX5 cells allografted in mouse assessed as increase in host survival time at 80 mg/kg relative to control; assay type: functional, TLX-5
# [10] = Drug metabolism in Wistar rat liver microsomes at 50 ug/ml after 5 mins; assay type: ADME; details: read-out: Drug metabolism
# Procedure, shortened: (§2)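 Equimolar CCNU and CCNU-d10, each 50 μg/mL (0.21 mM), co-incubated at 37 °C under O₂ with phenobarbital-induced male Wistar rat liver microsomes plus NADPH-generating system in 0.1 M phosphate pH 7.4. Duplicate 1 mL samples taken at intervals into hexane containing CCNU-d4 internal standard. Residual drug measured by 12 eV mass spectrometry. Heat-inactivated microsomes used as control.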
# [11] = Drug metabolism in Wistar rat liver microsomes at 50 ug/ml after 20 mins; assay type: ADME; details: read-out: Drug metabolism; procedure, shortened: as §2
# [12] = Drug metabolism in Wistar rat liver microsomes at 50 ug/ml after 10 mins; assay type: ADME; details: read-out: Drug metabolism; procedure, shortened: as §2
# [13] = Drug metabolism in Wistar rat liver microsomes at 50 ug/ml after 2.5 mins; assay type: ADME; details: read-out: Drug metabolism; procedure, shortened: as §2
# [14] = tested on: W256; test: Antitumor activity against 0.25 ug/ml compound treated rat Walker 256 cells allografted in rat assessed as increase of host survival time cells incubated for 2 hrs with rat liver microsomes and NADPH prior to animal injection; assay type: functional
# [15] = tested on: W256; test: Antitumor activity against 4 ug/ml compound treated rat Walker 256 cells allografted in rat assessed as increase of host survival time cells incubated for 2 hrs with NADPH prior to animal injection; assay type: functional
# [16] = tested on: W256; test: Antitumor activity against 0.5 ug/ml compound treated rat Walker 256 cells allografted in rat assessed as increase of host survival time cells incubated for 2 hrs with NADPH prior to animal injection; assay type: functional
# [17] = tested on: W256; test: Antitumor activity against 1 ug/ml compound treated rat Walker 256 cells allografted in rat assessed as increase of host survival time cells incubated for 2 hrs with NADPH prior to animal injection; assay type: functional
# [18] = tested on: W256; test: Antitumor activity against 0.5 ug/ml compound treated rat Walker 256 cells allografted in rat assessed as increase of host survival time cells incubated for 2 hrs with rat liver microsomes and NADPH prior to animal injection; assay type: functional
# [19] = tested on: W256; test: Antitumor activity against 0.25 ug/ml compound treated rat Walker 256 cells allografted in rat assessed as increase of host survival time cells incubated for 2 hrs with NADPH prior to animal injection; assay type: functional
# [20] = tested on: W256; test: Antitumor activity against 4 ug/ml compound treated rat Walker 256 cells allografted in rat assessed as increase of host survival time cells incubated for 2 hrs with rat liver microsomes and NADPH prior to animal injection; assay type: functional
# [21] = tested on: W256; test: Antitumor activity against 1 ug/ml compound treated rat Walker 256 cells allografted in rat assessed as increase of host survival time cells incubated for 2 hrs with rat liver microsomes and NADPH prior to animal injection; assay type: functional
Retention_time [1] [min],SMILES,Activity [2] [%],Activity [3] [%],Activity [4] [%],Activity [5] [%],Activity [6] [%],Drug metabolism [7] [µg],Drug metabolism [8] [µg],Activity [9] [%],further results
9.6,O=NN(CCCl)C(=O)N[C@H]1CC[C@@H](O)CC1,,,,,,,,,
16.9,O=NN(CCCl)C(=O)N[C@H]1CC[C@H](O)CC1,,,,,,,,,
2.8,O=NN(CCCl)C(=O)N[C@H]1CCCC[C@H]1O,,,,,,,,,
,[2H]C1([2H])CCCC([2H])([2H])C1NC(=O)N(CCCl)N=O,178.7,-5.1,63.6,79.7,-21.3,272,1089,-9.1,
,[2H]C1([2H])CC(NC(=O)N(CCCl)N=O)CC([2H])([2H])C1([2H])[2H],81.4,38.1,38.1,95.8,-32,538,994,-7.3,
,[2H]C1([2H])C(NC(=O)N(CCCl)N=O)C([2H])([2H])C([2H])([2H])C([2H])([2H])C1([2H])[2H],217,,20,42,-28,498,911,-22,"metabolised at 5 min, 50 ug/ml [10]: 38.3%; metabolised at 20 min, 50 ug/ml [11]: 91.9%; metabolised at 10 min, 50 ug/ml [12]: 69.5%; metabolised at 2.5 min, 50 ug/ml [13]: 16.1%"
3.8,O=NN(CCCl)C(=O)N[C@H]1CCCC[C@@H]1O,,,,,,,,,
,O=NN(CCCl)C(=O)N[C@H]1CCC[C@@H](O)C1,,,,,,,,,Retention time [1]: 7.8 min
,O=NN(CCCl)C(=O)N[C@H]1CCC[C@H](O)C1,,,,,,,,,Retention time [1]: 7.1 min
,O=NN(CCCl)C(=O)NC1CCCCC1 [LOMUSTINE],76.8,1,54,69.6,-31.4,,1230,-23.3,"Activity [14]: 21%; Survival [15]: 30 days; Activity [16]: 60%; Activity [17]: 64%; Activity [18]: 106%; metabolised at 5 min, 50 ug/ml [10]: 47.9%; Activity [19]: 9%; metabolised at 20 min, 50 ug/ml [11]: 91.8%; Survival [20]: 30 days; metabolised at 10 min, 50 ug/ml [12]: 72.5%; metabolised at 2.5 min, 50 ug/ml [13]: 26.8%; Activity [21]: 145%"
